Data from ChEMBL document CHEMBL2417493, “Novel cycloalkylthiophene-imine derivatives bearing benzothiazole scaffold: synthesis, characterization and antiviral activity evaluation” (Bioorg Med Chem Lett, 2013).
In brackets after ≈: the same amount, converted by molar mass. Activity calls are given as the source filed them. The rule behind the calls is not given here.

Experiments:
[1] = Cytotoxicity against human HeLa cells after 72 hrs by MTT assay; type: cell-based
How it was run: (§1)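 MTT assay on RD (rhabdomyosarcoma), HepG2 and HeLa cell lines. CC50 is the concentration that cut cell viability by 50% relative to 0.1% DMSO-treated mock-control cells. Values are mean and SD of three independent experiments.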

unidentified adenovirus [2] = experiment: Antiviral activity against Adenovirus type 7 infected in human HeLa cells assessed as inhibition of virus-induced cytopathogenicity at 32 ug/ml after 48 hrs by crystal violet staining method; type: functional
How it was run: (§2)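 Single-concentration screen with these pairings: RD/EV71, HepG2/CVB5, HeLa/ADV7, MDCK/H1N1. Cells were infected and kept 48 h in the presence of compound at one fixed concentration; some EV71 tests used the lower level. Inhibition of virus proliferation was read by crystal violet staining.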

Influenza A virus [3] = experiment: Antiviral activity against influenza A virus H1N1 infected in dog MDCK cells assessed as inhibition of virus-induced cytopathogenicity at 32 ug/ml after 48 hrs by crystal violet staining method; type: functional, organism-based; how it was run: as §2
[4] = Cytotoxicity against human rhabdomyosarcoma cells after 72 hrs by MTT assay; type: cell-based, Rhabdomyosarcoma cell; how it was run: as §1
Enterovirus [5] = experiment: Antiviral activity against Enterovirus 71 infected in human rhabdomyosarcoma cells assessed as inhibition of virus-induced cytopathogenicity at 32 ug/ml after 48 hrs by crystal violet staining method; type: functional; how it was run: as §2
[6] = Cytotoxicity against human HepG2 cells after 72 hrs by MTT assay; type: cell-based; how it was run: as §1
unidentified adenovirus [7] = experiment: Antiviral activity against Adenovirus type 7 infected in human HeLa cells assessed as inhibition of virus-induced cytopathogenicity after 48 hrs by crystal violet staining method; type: functional, organism-based
How it was run: (§3)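 Virus–cell pairings were EV71 in RD, CVB5 in HepG2, ADV7 in HeLa and influenza A H1N1 in MDCK. Compounds were added […], and total infectivity was read by crystal violet staining. EC50 is the concentration reducing viral replication by 50%. Values are mean SD of three independent experiments.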

Coxsackievirus B5 [8] = experiment: Antiviral activity against Coxsackievirus B5 infected in human HepG2 cells assessed as inhibition of virus-induced cytopathogenicity at 32 ug/ml after 48 hrs by crystal violet staining method; type: functional; how it was run: as §2
Enterovirus [9] = experiment: Antiviral activity against Enterovirus 71 infected in human rhabdomyosarcoma cells assessed as inhibition of virus-induced cytopathogenicity after 48 hrs by crystal violet staining method; type: functional, organism-based; how it was run: as §3
Coxsackievirus B5 [10] = experiment: Antiviral activity against Coxsackievirus B5 infected in human HepG2 cells assessed as inhibition of virus-induced cytopathogenicity after 48 hrs by crystal violet staining method; type: functional, organism-based; details: for EC50: Enterovirus B, HepG2, 48 h; how it was run: as §3
Influenza A virus [11] = experiment: Antiviral activity against influenza A virus H1N1 infected in dog MDCK cells assessed as inhibition of virus-induced cytopathogenicity after 48 hrs by crystal violet staining method; type: functional, organism-based; how it was run: as §3
[12] = Selectivity index, ratio of CC50 for human HepG2 cells to EC50 for Coxsackievirus B5 infected in human HepG2 cells; type: toxicity, cell-based; details: read-out: Ratio CC50/EC50
How it was run: (§4)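 Antiviral pairings were EV71 in RD cells, CVB5 in HepG2 cells and ADV7 in HeLa cells. Compounds were added […], and total infectivity was read by crystal violet staining. EC50 is the concentration that cut viral replication by 50%. CC50 came from MTT relative to 0.1% DMSO mock control. SI = CC50/EC50. Data are from three independent experiments.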

[13] = Selectivity index, ratio of CC50 for human rhabdomyosarcoma cells to EC50 for Enterovirus 71 infected in human rhabdomyosarcoma cells; type: toxicity; details: read-out: Ratio CC50/EC50; how it was run: as §4

Row | SMILES | CC50 at 72 h [1] [µg/mL] | inhibition (unidentified adenovirus [2]) | inhibition (Influenza A virus [3]) | CC50 at 72 h [4] [µg/mL] | inhibition (Enterovirus [5]) | CC50 at 72 h [6] [µg/mL] | inhibition (INH) (unidentified adenovirus [7]) [%] | inhibition (Coxsackievirus B5 [8]) | inhibition (INH) (Enterovirus [9]) [%] | inhibition (INH) (Coxsackievirus B5 [10]) [%] | inhibition (INH) (Influenza A virus [11]) [%] | EC50 (Coxsackievirus B5 [10]) [µg/mL] | selectivity ratio [12] | selectivity ratio [13] | EC50 (Enterovirus [9]; Enterovirus, 71, 48 h) [µg/mL]
1 | Fc1ccccc1/C=N/c1sc2c(c1-c1nc3ccccc3s1)CCC2 | 355 (≈ 938 µM) | Active | Active | 270 (≈ 713 µM) | Active | 394 (≈ 1040 µM) | <50 | Active | <50 | <50 | <50 | – | – | – | –
2 | Clc1ccc(/C=N/c2sc3c(c2-c2nc4ccccc4s2)CCC3)c(Cl)c1 | 345 (≈ 804 µM) | Active | Active | 160 (≈ 372 µM) | Active | 310 (≈ 722 µM) | <50 | Active | <50 | <50 | <50 | – | – | – | –
3 | Clc1ccc2sc(-c3c(/N=C/C=C/c4ccccc4)sc4c3CCCC4)nc2c1 | 150 (≈ 346 µM) | Active | Active | 212 (≈ 486 µM) | Active | 114 (≈ 262 µM) | <50 | Active | <50 | <50 | <50 | – | – | – | –
4 | C(=C\c1ccccc1)/C=N/c1sc2c(c1-c1nc3ccccc3s1)CCCC2 | 389 (≈ 971 µM) | Active | Active | 207 (≈ 517 µM) | Active | 467 (≈ 1170 µM) | <50 | Active | <50 | – | <50 | 14.7 (≈ 36.7 µM) | 31.6 | – | –
5 | Fc1ccccc1/C=N/c1sc2c(c1-c1nc3ccccc3s1)CCCC2 | 426 (≈ 1090 µM) | Active | Active | 319 (≈ 812 µM) | Active | 398 (≈ 1010 µM) | <50 | Active | <50 | <50 | <50 | – | – | – | –
6 | C(=N\c1sc2c(c1-c1nc3ccccc3s1)CCC2)/c1ccc2c(c1)OCO2 | 449 (≈ 1110 µM) | Active | Active | 310 (≈ 766 µM) | Active | 356 (≈ 881 µM) | <50 | Active | <50 | <50 | <50 | – | – | – | –
7 | Fc1ccc(/C=N/c2sc3c(c2-c2nc4ccccc4s2)CCC3)cc1 | 372 (≈ 984 µM) | Active | Active | 290 (≈ 765 µM) | Active | 302 (≈ 799 µM) | <50 | Active | <50 | – | <50 | 15.5 (≈ 41 µM) | 19.4 | – | –
8 | C(=N\c1sc2c(c1-c1nc3ccccc3s1)CCCC2)/c1ccc2c(c1)OCO2 | 568 (≈ 1360 µM) | Active | Active | 299 (≈ 714 µM) | Active | 329 (≈ 787 µM) | <50 | Active | – | <50 | <50 | – | – | 9.1 | 32.6 (≈ 77.9 µM)
9 | COc1cc(/C=N/c2sc3c(c2-c2nc4ccccc4s2)CCCC3)cc(OC)c1OC | 448 (≈ 963 µM) | Active | Active | 381 (≈ 821 µM) | Active | 301 (≈ 648 µM) | <50 | Active | <50 | <50 | <50 | – | – | – | –
10 | O=[N+]([O-])c1ccc(/C=N/c2sc3c(c2-c2nc4ccccc4s2)CCCC3)cc1 | 357 (≈ 850 µM) | Active | Active | 316 (≈ 754 µM) | Active | 454 (≈ 1080 µM) | <50 | Active | <50 | <50 | <50 | – | – | – | –
11 | Clc1ccc2sc(-c3c(/N=C/C=C/c4ccccc4)sc4c3CCC4)nc2c1 | 200 (≈ 476 µM) | Active | Active | 122 (≈ 291 µM) | Active | 14.9 (≈ 35.4 µM) | <50 | Active | <50 | <50 | <50 | – | – | – | –
12 | Clc1ccccc1/C=N/c1sc2c(c1-c1nc3ccccc3s1)CCC2 | 138 (≈ 350 µM) | Active | Active | 123 (≈ 312 µM) | Active | 180 (≈ 456 µM) | <50 | Active | <50 | <50 | <50 | – | – | – | –
13 | C(=C\c1ccccc1)/C=N/c1sc2c(c1-c1nc3ccccc3s1)CCC2 | 100 (≈ 259 µM) | Active | Active | 122 (≈ 317 µM) | Active | 215 (≈ 555 µM) | <50 | Active | <50 | <50 | <50 | – | – | – | –
14 | O=[N+]([O-])c1ccccc1/C=N/c1sc2c(c1-c1nc3ccccc3s1)CCCC2 | 369 (≈ 880 µM) | Active | Active | 255 (≈ 609 µM) | Active | 393 (≈ 937 µM) | <50 | Active | <50 | – | <50 | 11.2 (≈ 26.7 µM) | 35 | – | –
15 | FC(F)(F)c1ccc(/C=N/c2sc3c(c2-c2nc4ccccc4s2)CCCC3)cc1 | 368 (≈ 833 µM) | Active | Active | 250 (≈ 566 µM) | Active | 361 (≈ 816 µM) | <50 | Active | <50 | <50 | <50 | – | – | – | –
16 | Clc1ccccc1/C=N/c1sc2c(c1-c1nc3ccccc3s1)CCCC2 | 407 (≈ 996 µM) | Active | Active | 332 (≈ 811 µM) | Active | 370 (≈ 904 µM) | <50 | Active | <50 | <50 | <50 | – | – | – | –
17 | Clc1ccc(/C=N/c2sc3c(c2-c2nc4ccccc4s2)CCCC3)cc1 | 431 (≈ 1050 µM) | Active | Active | 367 (≈ 898 µM) | Active | 397 (≈ 970 µM) | <50 | Active | <50 | <50 | <50 | – | – | – | –
18 | Clc1ccc(/C=N/c2sc3c(c2-c2nc4ccccc4s2)CCC3)cc1 | 380 (≈ 963 µM) | Active | Active | 342 (≈ 867 µM) | Active | 430 (≈ 1090 µM) | <50 | Active | <50 | <50 | <50 | – | – | – | –
19 | Clc1ccc(/C=N/c2sc3c(c2-c2nc4ccccc4s2)CCCC3)c(Cl)c1 | 542 (≈ 1220 µM) | Active | Active | 56.6 (≈ 128 µM) | Active | 384 (≈ 865 µM) | <50 | Active | <50 | <50 | <50 | – | – | – | –
